Reference: ChEMBL document CHEMBL1123374, “Comparative pharmacology in the rat of ketamine and its two principal metabolites, norketamine and (Z)-6-hydroxynorketamine” (J Med Chem, 1986)

Legend:
[1] = Partition coefficient was expressed as the ratio of the equilibrium concentration in benzene solvent to that in an equal volume of pH 7.4 aqueous buffer; format: ADME
Summary of the method: (§1)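 Compound at 100 µg/mL in organic solvent shaken with equal volume 0.1 M sodium phosphate buffer pH 7.4, 30 min, ambient temperature; phases separated by centrifugation, each quantified by GC against internal standard; coefficient = organic/aqueous concentration ratio; triplicate per solvent, mean ± SEM.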

Rattus norvegicus = test: Compound was administered to male Sprague-Dawley rats (250-300 g) by intravenous (iv) bolus injection at a dose of 40 mg/kg; format: functional
Summary of the method: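 Male Sprague-Dawley rats (250-300 g) with right jugular vein catheter, 48 h recovery; 40 mg/kg iv bolus as free base in propylene glycol/ethanol/water (40/10/50) or HCl salt in 0.9% saline; controls given vehicle. Anesthesia duration by loss of righting reflex; locomotor activity by stabilimeter, excitation ended at <2 events per 3 min; mean ± SEM, n = 4.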

[2] = Partition coefficient was expressed as the ratio of the equilibrium concentration in chloroform solvent to that in an equal volume of pH 7.4 aqueous buffer; format: ADME; summary of the method: as §1
[3] = Partition coefficient was expressed as the ratio of the equilibrium concentration in n-heptane solvent to that in an equal volume of pH 7.4 aqueous buffer; format: ADME; summary of the method: as §1

With `NC1(c2ccccc2Cl)CCC[C@@H](O)C1=O` (stereo not given in full) the Partition coefficient [1] was 1.44, the Duration of anesthesia (Rattus norvegicus) was 0 min and the “Duration of increase in SLA” value (Rattus norvegicus) was 0 min. For the same molecule, the Partition coefficient [2] was 19.4 and the Partition coefficient [3] was 0.00963.
In the case of `CNC1(c2ccccc2Cl)CCCCC1=O` (stereo not given) [KETAMINE], the Partition coefficient [1] is reported as 98.6, the Duration of anesthesia (Rattus norvegicus) is reported as 7.11 min and the “Duration of increase in SLA” value (Rattus norvegicus) is reported as 24.65 min. The Partition coefficient [2] was 299 and the Partition coefficient [3] was 6.36.
In the case of `NC1(c2ccccc2Cl)CCCCC1=O` (stereo not given) [NORKETAMINE], the Partition coefficient [1] is reported as 52.6, the Duration of anesthesia (Rattus norvegicus) is reported as 3.24 min and the “Duration of increase in SLA” value (Rattus norvegicus) is reported as 7.15 min. The Partition coefficient [2] was 296 and the Partition coefficient [3] was 1.86.
